Experiments:
[1] = target: Receptor tyrosine-protein kinase erbB-2 (Homo sapiens, UniProt P04626); test: Inhibition of HER-2 (unknown origin) using poly-(Glu4-Tyr) as substrate after 1 hr by ELISA-based spectrophotometry
Method in brief: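 ELISA on plates pre-coated with poly(Glu,Tyr 4:1) substrate. Serially diluted compounds plus ATP were added in 50 mM HEPES pH 7.4 containing 20 mM MgCl₂, 0.2 mM MnCl₂, 0.1 mM Na₃VO₄ and 1 mM DTT. Phosphotyrosine was detected with anti-phosphotyrosine antibody PY99 (1:500), then HRP anti-mouse IgG, then o-phenylenediamine/H₂O₂ at pH 5.5.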

[2] = target: Epidermal growth factor receptor (Homo sapiens, UniProt P00533); test: Inhibition of EGFR (unknown origin) using poly-(Glu4-Tyr) as substrate after 1 hr by ELISA-based spectrophotometry
Sequence of Epidermal growth factor receptor (P00533 whole entry): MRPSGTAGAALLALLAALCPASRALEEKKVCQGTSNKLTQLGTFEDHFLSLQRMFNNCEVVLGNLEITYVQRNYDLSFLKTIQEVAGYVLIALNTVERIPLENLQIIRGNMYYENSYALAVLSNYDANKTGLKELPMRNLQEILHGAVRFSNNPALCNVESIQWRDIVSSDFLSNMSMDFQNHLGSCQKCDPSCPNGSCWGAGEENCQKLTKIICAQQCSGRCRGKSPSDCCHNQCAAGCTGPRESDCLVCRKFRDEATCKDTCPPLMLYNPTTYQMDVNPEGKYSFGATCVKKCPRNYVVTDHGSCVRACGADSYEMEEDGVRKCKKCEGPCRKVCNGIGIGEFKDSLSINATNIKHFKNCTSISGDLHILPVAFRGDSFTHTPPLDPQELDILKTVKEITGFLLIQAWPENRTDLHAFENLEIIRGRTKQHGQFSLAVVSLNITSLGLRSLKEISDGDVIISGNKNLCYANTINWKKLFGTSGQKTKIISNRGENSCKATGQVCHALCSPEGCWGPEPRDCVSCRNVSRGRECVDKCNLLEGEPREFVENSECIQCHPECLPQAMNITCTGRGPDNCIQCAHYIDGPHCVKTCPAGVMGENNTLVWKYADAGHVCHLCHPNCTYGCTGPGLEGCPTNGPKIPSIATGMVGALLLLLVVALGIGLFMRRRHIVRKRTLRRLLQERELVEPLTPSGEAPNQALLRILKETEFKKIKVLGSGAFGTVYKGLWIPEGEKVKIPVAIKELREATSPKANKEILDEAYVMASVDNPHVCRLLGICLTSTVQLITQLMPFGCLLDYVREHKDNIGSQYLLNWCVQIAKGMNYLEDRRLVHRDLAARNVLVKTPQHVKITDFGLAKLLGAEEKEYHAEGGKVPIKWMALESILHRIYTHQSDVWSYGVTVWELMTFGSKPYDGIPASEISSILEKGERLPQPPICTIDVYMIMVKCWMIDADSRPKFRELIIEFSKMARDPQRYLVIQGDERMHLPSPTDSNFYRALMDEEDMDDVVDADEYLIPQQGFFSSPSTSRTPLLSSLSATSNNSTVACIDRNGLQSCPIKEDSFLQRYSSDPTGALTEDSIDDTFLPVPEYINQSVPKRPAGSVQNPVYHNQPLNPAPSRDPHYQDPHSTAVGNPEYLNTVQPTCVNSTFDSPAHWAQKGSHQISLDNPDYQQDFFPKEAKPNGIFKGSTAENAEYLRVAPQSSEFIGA

Rattus norvegicus [3] = test: Elimination half life in Wistar rat at 100 mg/kg, po assessed as lapatinib; type: ADME, organism-based; design: dose 100 mg/kg, route oral; conditions: in vivo
Method in brief: (§1)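 Male Wistar rats (220 ± 10 g), n = 4 per group, given the tosylate salt orally by gavage at 100 mg/kg, suspended in 0.5% sodium carboxymethylcellulose. Blood was sampled at 0.25 to 24 h. Parent compound and the lapatinib metabolite were extracted by C18 solid-phase extraction and analysed by LC/MSn.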

[4] = Elimination half life in Wistar rat at 100 mg/kg, po; type: ADME, organism-based; design: dose 100 mg/kg, route oral; conditions: in vivo, read-out: beta t1/2 (converted); method in brief: as §1
Rattus norvegicus [5] = test: Mean residence time in Wistar rat at 100 mg/kg, po assessed as lapatinib; type: ADME, organism-based; design: dose 100 mg/kg, route oral; conditions: in vivo; method in brief: as §1
[6] = Mean residence time in Wistar rat at 100 mg/kg, po; type: ADME, organism-based; design: dose 100 mg/kg, route oral; conditions: in vivo; method in brief: as §1
Rattus norvegicus [7] = test: AUC (0 to infinity) in Wistar rat at 100 mg/kg, po assessed as lapatinib; type: ADME, organism-based, Plasma; design: time infinity, dose 100 mg/kg, route oral; conditions: in vivo; method in brief: as §1
[8] = AUC (0 to infinity) in Wistar rat at 100 mg/kg, po; type: ADME, organism-based; design: time infinity, dose 100 mg/kg, route oral; conditions: plasma; method in brief: as §1
Rattus norvegicus [9] = test: AUC (0 to t) in Wistar rat at 100 mg/kg, po assessed as lapatinib; type: ADME, organism-based, Plasma; design: dose 100 mg/kg, route oral; conditions: in vivo; method in brief: as §1
[10] = AUC (0 to t) in Wistar rat at 100 mg/kg, po; type: ADME, organism-based; design: dose 100 mg/kg, route oral; conditions: plasma; method in brief: as §1
Rattus norvegicus [11] = test: Cmax in Wistar rat at 100 mg/kg, po assessed as lapatinib; type: ADME, organism-based; design: dose 100 mg/kg, route oral; conditions: in vivo; method in brief: as §1
[12] = Cmax in Wistar rat at 100 mg/kg, po; type: ADME, organism-based; design: dose 100 mg/kg, route oral; conditions: in vivo; method in brief: as §1
Rattus norvegicus [13] = test: Tmax in Wistar rat at 100 mg/kg, po assessed as lapatinib; type: ADME, organism-based; design: dose 100 mg/kg, route oral; conditions: in vivo; method in brief: as §1
[14] = Tmax in Wistar rat at 100 mg/kg, po; type: ADME, organism-based; design: dose 100 mg/kg, route oral; conditions: in vivo; method in brief: as §1
NCI-N87 [15] = test: Antitumor activity against human NCI-N87 cells xenografted in BALB/c athymic mouse assessed as tumor regression at 200 mg/kg, po qd after 28 days relative to vehicle-treated control; type: functional; conditions: NCI-N87, 672 h, read-out: TGI
Method in brief: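 Female BALB/c athymic mice, 4–6 weeks old, received 2 × 10⁶ NCI-N87 or SK-OV-3 cells s.c. in the right flank. At a tumor volume of 100–300 mm³ they were randomized (control n = 10, treated n = 6). Tosylate salt was given at 200 mg/kg qd by oral gavage, and controls received vehicle. Tumor volume was taken as length × width²/2 by caliper. Inhibition = (1 − T/C) × 100% on mean relative tumor volume (RTV). Two-tailed t test.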

BT-474 = test: Cytotoxicity against human BT474 cells after 72 hrs by SRB assay; type: functional, cell-based; conditions: BT-474, 72 h
NCI-N87 [16] = test: Cytotoxicity against human NCI-N87 cells after 72 hrs by SRB assay; type: functional, cell-based; conditions: NCI-N87, 72 h
[17] = Aqueous solubility of the compound at 25 degC by shake-flask method; type: physicochemical; conditions: unbuffered water
SK-OV-3 = test: Antitumor activity against human SKOV3 cells xenografted in BALB/c athymic mouse assessed as tumor regression at 200 mg/kg, po qd after 21 days relative to vehicle-treated control; conditions: SK-OV-3, po, 504 h, read-out: TGI
Mus musculus [18] = test: Toxicity in BALB/c athymic mouse xenografted with human SKOV3 cells assessed as bloody stool at 200 mg/kg, po qd after 4 days; type: organism-based, SK-OV-3; design: dose 200 mg/kg, route oral; conditions: in vivo, 96 h
Mus musculus [19] = test: Toxicity in BALB/c athymic mouse xenografted with human NCI-N87 cells assessed as bloody stool at 200 mg/kg, po qd after 4 days; type: organism-based; design: dose 200 mg/kg, route oral; conditions: in vivo, 96 h
Mus musculus [20] = test: Toxicity in BALB/c athymic mouse xenografted with human SKOV3 cells assessed as hematuria at 200 mg/kg, po qd after 4 days; type: organism-based, SK-OV-3; design: dose 200 mg/kg, route oral; conditions: in vivo, 96 h
Mus musculus [21] = test: Toxicity in BALB/c athymic mouse xenografted with human NCI-N87 cells assessed as hematuria at 200 mg/kg, po qd after 4 days; type: organism-based; design: dose 200 mg/kg, route oral; conditions: in vivo, 96 h
Mus musculus [22] = test: Toxicity in BALB/c athymic mouse xenografted with human SKOV3 cells assessed as weight loss at 200 mg/kg, po qd after 4 days; type: organism-based, SK-OV-3; design: dose 200 mg/kg, route oral; conditions: in vivo, 96 h
Mus musculus [23] = test: Toxicity in BALB/c athymic mouse xenografted with human NCI-N87 cells assessed as weight loss at 200 mg/kg, po qd after 4 days; type: organism-based; design: dose 200 mg/kg, route oral; conditions: in vivo, 96 h

Sequence of Receptor tyrosine-protein kinase erbB-2 (P04626 whole entry): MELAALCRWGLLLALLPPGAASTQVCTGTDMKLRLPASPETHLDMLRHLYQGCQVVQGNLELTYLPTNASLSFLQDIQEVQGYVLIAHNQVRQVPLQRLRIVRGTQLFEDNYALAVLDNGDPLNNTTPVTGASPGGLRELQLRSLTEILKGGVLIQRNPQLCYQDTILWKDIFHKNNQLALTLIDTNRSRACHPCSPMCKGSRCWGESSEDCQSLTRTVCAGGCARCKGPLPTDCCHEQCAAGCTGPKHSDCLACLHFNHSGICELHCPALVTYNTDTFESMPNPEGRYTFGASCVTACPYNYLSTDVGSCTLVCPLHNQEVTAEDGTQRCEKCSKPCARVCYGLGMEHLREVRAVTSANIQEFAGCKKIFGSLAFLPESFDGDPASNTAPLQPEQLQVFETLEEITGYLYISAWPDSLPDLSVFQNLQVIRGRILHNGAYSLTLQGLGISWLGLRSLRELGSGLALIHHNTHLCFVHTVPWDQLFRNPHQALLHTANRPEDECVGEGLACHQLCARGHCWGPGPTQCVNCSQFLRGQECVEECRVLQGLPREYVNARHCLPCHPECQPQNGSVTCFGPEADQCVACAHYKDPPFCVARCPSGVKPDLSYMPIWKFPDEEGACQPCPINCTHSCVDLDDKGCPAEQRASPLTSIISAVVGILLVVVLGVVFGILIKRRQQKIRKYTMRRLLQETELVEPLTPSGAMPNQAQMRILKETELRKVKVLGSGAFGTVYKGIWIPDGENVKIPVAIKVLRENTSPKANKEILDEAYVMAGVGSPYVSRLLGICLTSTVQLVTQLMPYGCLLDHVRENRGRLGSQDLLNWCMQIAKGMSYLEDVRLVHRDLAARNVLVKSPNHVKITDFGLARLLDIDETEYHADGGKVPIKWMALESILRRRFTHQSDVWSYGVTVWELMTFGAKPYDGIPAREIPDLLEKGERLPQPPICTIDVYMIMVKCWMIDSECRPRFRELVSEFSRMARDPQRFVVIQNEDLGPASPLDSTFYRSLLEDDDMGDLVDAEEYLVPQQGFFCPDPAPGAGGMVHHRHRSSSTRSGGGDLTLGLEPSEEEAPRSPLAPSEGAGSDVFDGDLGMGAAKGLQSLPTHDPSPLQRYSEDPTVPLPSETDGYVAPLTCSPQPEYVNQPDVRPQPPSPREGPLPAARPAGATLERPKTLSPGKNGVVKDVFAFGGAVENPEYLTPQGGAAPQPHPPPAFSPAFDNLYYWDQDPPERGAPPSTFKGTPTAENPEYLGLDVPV

SMILES	IC50 [1] [nM]	IC50 [2] [nM]	beta t1/2 (Rattus norvegicus [3]) [h]	half-life [4] [h]	MRT (Rattus norvegicus [5]) [h]	MRT [6] [h]	AUC (Rattus norvegicus [7]) [ng·h/mL]	AUC(0-inf) [8] [ng·h/mL]	AUCt (Rattus norvegicus [9]) [ng·h/mL]	AUC(0-t) [10] [ng·h/mL]	Cmax (Rattus norvegicus [11]) [ng/mL]	Cmax [12] [ng/mL]	Tmax (Rattus norvegicus [13]) [h]	Tmax [14] [h]	inhibition in vivo at 200 mg/kg (NCI-N87 [15]) [%]	IC50 (BT-474) [nM]	IC50 (NCI-N87 [16]) [nM]	solubility [17] [µg/mL]	inhibition in vivo at 200 mg/kg (SK-OV-3) [%]	also measured
CS(=O)(=O)N1CCN(Cc2ccc(-c3ccc4ncnc(Nc5ccc(OCc6cccc(F)c6)c(Cl)c5)c4c3)o2)CC1	19.8	59.9																		
CN1CCN(Cc2ccc(-c3ccc4ncnc(Nc5ccc(OCc6cccc(F)c6)c(Cl)c5)c4c3)o2)CC1	23.7	12.5																		
NS(=O)(=O)CCNCc1ccc(-c2ccc3ncnc(Nc4ccc(OCc5cccc(F)c5)c(Cl)c4)c3c2)o1	3.9																			
C[S+]([O-])CCNCc1ccc(-c2ccc3ncnc(Nc4ccc(OCc5cccc(F)c5)c(Cl)c4)c3c2)o1.Cc1ccc(S(=O)(=O)O)cc1 (stereo not drawn)			2.64	2.32	5.88	5.38	4309	53200	4295	50300	645	8880	4.5	3.5						
CS(=O)(=O)CCNCc1ccc(-c2ccc3ncnc(Nc4ccc(OCc5cccc(F)c5)c(Cl)c4)c3c2)o1.Cc1ccc(S(=O)(=O)O)cc1.Cc1ccc(S(=O)(=O)O)cc1.O [LAPATINIB DITOSYLATE]				1.91		5.52		26900		26900		3900		2.5	89.7	37.4	46.2	7	78.8	
CSCCNCc1ccc(-c2ccc3ncnc(Nc4ccc(OCc5cccc(F)c5)c(Cl)c4)c3c2)o1.Cc1ccc(S(=O)(=O)O)cc1	18.3	25.1	4.18	4.43	8.34	8.19	2058	8130	1994	7890	242	854	3	3	84.7	35.1	47.3	3	74.6	Activity (Mus musculus [18]): Non-toxic; Activity (Mus musculus [19]): Non-toxic; Activity (Mus musculus [20]): Non-toxic; Activity (Mus musculus [21]): Non-toxic; Activity (Mus musculus [22]): Non-toxic; Activity (Mus musculus [23]): Non-toxic

— ChEMBL document CHEMBL2434871, “Discovery of a potent dual EGFR/HER-2 inhibitor L-2 (selatinib) for the treatment of cancer” (Eur J Med Chem, 2013)
